Measurements: paper PMC5131813 (Molecular Pain, 2016)

Key:
[1] = test system: AITC-induced licking/biting; details: cited from earlier work
CCI, SNL, CFA = details: cited from earlier work
rTRPM8 = rTRPM8 (Rattus norvegicus, UniProt Q8R455); test: TRP channel selectivity, luminescence calcium assay in CHO cells; assay type: cell-based
How it was run: (§1)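 Tetracycline-inducible stable CHO lines co-expressing aequorin were induced with 0.5 µg/ml tetracycline 24 h before the assay. Cells were loaded for 2 h in pH 7.2 F12 with 30 mM HEPES and 15 µM coelenterazine. Test compound was added 2.5 min before agonist: 200 µM 2-APB for TRPV3, or 1 µM icilin or 12 °C cold buffer for TRPM8. Luminescence was read by CCD luminometer, and IC50 was fitted.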

[2] = test system: 40 targets including GPCRs, ion channels, and kinases; test: CEREP selectivity profiling; assay type: binding
TRPA1 [3] = molecular target: T1, TRPA1 (Rattus norvegicus, UniProt Q6RI86); details: 1, 3, 10, and 30 mg/kg; cited from earlier work
T1 sequence (Q6RI86 whole entry): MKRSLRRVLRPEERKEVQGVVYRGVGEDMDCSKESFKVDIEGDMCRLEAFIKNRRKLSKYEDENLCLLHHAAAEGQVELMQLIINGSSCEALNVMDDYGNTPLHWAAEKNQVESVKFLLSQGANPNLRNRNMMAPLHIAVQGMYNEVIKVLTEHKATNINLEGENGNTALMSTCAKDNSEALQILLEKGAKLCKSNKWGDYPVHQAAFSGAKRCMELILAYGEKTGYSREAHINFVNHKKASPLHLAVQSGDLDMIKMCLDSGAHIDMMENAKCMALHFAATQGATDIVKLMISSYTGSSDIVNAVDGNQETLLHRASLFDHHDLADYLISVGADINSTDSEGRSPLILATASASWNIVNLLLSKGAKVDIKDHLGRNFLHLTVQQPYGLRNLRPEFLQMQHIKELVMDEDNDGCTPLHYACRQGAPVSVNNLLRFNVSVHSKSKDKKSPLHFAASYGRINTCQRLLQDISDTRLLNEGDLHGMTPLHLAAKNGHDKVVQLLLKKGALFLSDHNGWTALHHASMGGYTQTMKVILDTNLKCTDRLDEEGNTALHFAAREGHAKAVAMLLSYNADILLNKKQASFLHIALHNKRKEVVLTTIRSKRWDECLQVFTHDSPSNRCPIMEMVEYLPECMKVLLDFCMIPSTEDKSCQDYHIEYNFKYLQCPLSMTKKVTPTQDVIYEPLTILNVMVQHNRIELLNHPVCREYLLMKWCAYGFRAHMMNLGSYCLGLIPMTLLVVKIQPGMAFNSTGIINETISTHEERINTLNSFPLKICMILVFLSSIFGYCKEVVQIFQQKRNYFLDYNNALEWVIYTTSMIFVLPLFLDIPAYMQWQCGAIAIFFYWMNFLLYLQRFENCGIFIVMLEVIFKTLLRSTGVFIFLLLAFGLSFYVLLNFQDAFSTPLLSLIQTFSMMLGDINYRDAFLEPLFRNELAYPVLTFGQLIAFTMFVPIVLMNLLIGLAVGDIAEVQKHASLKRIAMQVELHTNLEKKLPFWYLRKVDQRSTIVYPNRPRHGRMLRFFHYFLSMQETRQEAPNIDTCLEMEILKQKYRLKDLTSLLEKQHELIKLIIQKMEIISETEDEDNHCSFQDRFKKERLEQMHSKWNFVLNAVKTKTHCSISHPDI

rat TRPA1 = rat TRPA1 (Rattus norvegicus, UniProt Q6RI86); test: Agonist-induced TRPA1 activation in stably expressing CHO cells; assay type: cell-based; details: for IC50: stably expressing CHO cells
rat TRPA1, sequence (Q6RI86 whole entry): as above

[4] = Unbound plasma exposure in pharmacodynamic and pain models; assay type: in vivo, rat
How it was run: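 Rats in the pain models were dosed orally with test compound in 1% Tween80/2% HPMC/97% water/methanesulfonic acid pH 2.2. Plasma drug levels were measured by LC-MS/MS after protein precipitation, using a structurally similar internal standard and calibration standards serially diluted into blank plasma from a 1 mg/mL DMSO stock.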

TRPA1 [5] = molecular target: T1, TRPA1; test: AITC-induced licking/flinching model; assay type: in vivo; details: po, read-out: Rat AITC PD model IC90
How it was run: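 Rats dosed p.o. at 0.3, 1, 3 or 10 mg/kg, or vehicle (1% Tween80/2% HPMC/97% water/methanesulfonic acid, pH 2.2), 60 min before intraplantar AITC (30 µl, in 0.5% Tween 80/PBS). A blinded observer counted flinches and guard/licks >3 s for 1 min post-injection. Plasma levels were measured by LC-MS/MS. IC90 came from sigmoidal fit of individual response versus plasma concentration.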

[6] = Pharmacokinetics in plasma and brain; assay type: in vivo; details: Sprague-Dawley, rat
rat TRPV1 = rat TRPV1 (Rattus norvegicus, UniProt O35433); test: TRP channel selectivity, luminescence calcium assay in CHO cells; assay type: cell-based
rat TRPV1, sequence (O35433 whole entry): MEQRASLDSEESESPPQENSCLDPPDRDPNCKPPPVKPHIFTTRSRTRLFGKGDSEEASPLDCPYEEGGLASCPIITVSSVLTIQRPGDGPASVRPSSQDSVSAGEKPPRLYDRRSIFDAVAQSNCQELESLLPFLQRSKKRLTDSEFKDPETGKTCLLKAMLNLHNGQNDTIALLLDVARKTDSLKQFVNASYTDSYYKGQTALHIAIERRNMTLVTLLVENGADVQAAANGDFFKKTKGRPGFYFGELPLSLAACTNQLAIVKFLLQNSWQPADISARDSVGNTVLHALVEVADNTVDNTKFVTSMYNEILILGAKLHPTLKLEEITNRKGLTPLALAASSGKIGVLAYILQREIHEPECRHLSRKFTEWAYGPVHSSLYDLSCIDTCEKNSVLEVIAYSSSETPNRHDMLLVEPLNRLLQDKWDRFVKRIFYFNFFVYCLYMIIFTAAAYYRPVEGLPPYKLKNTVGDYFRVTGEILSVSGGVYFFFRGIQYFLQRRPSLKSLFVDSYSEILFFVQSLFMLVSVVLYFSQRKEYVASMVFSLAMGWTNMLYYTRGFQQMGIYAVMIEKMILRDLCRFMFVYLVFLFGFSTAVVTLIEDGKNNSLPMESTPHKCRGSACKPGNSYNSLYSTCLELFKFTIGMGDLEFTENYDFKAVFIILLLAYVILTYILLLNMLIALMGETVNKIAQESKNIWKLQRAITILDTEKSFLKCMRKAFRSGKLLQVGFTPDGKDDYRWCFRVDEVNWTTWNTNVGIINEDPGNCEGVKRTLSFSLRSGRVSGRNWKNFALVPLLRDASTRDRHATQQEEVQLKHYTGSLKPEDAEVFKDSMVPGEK
How it was run: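 A CHO line constitutively expressing rat TRPV1 plus aequorin was used without tetracycline induction. Cells were loaded for 2 h with 15 µM coelenterazine in pH 7.2 F12 containing 30 mM HEPES. Test compound was added 2.5 min before 0.5 µM capsaicin. Luminescence was recorded by a CCD-camera luminometer, and IC50 was derived by curve fitting.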

[7] = Plasma protein binding by ultracentrifugation; assay type: in vitro ADME; details: male, rat
How it was run: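 Test compound at 5 µg/mL was incubated in male rat plasma for 15 min at 37 °C, then ultracentrifuged at 16,128 × g for 3 h at 37 °C. Samples were precipitated with acetonitrile containing internal standard, dried under nitrogen, reconstituted in methanol/water 50:50 and quantified by LC-MS/MS against calibration standards. The unbound fraction was taken as measured/nominal concentration.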

rTRPV3 = molecular target: T2, rTRPV3 (Rattus norvegicus, UniProt Q4QYD9); test: TRP channel selectivity, luminescence calcium assay in CHO cells; assay type: cell-based
T2 sequence (Q4QYD9 1-791): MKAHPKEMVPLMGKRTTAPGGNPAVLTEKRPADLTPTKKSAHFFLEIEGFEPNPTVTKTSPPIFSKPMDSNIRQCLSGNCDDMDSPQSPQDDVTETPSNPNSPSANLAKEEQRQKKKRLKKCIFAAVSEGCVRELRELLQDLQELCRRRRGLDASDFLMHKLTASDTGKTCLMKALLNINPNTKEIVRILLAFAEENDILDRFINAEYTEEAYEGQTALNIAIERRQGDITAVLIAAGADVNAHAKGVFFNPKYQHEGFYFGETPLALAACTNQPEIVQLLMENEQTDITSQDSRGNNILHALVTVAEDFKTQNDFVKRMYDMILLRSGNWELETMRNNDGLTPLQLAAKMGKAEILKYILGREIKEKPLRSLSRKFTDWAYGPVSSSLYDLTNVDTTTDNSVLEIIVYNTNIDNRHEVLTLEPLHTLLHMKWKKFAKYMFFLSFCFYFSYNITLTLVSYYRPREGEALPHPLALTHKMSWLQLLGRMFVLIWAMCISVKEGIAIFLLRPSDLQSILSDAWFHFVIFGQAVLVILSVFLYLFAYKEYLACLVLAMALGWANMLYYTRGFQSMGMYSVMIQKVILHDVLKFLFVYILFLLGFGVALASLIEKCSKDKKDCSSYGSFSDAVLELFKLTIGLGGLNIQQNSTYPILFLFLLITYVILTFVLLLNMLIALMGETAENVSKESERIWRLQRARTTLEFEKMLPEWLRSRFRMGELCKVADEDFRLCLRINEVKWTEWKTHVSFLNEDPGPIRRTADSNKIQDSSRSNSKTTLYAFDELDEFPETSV
How it was run: as §1

[8] = test system: CFA-induced hypersensitivity; test: CFA-induced decreased rearing in an open field assay; assay type: in vivo; details: rat; for rearing time: 23 h after CFA, 60 min, CFA vehicle 204 ± 25 s; for effect on CFA-induced reduction in rearing: naproxen sodium 3 mg/kg, AMG0902 up to 100 mg/kg
hTRPV4 = hTRPV4 (Homo sapiens, UniProt Q9HBA0); test: TRP channel selectivity, luminescence calcium assay in CHO cells; assay type: cell-based
hTRPV4, sequence (Q9HBA0 whole entry): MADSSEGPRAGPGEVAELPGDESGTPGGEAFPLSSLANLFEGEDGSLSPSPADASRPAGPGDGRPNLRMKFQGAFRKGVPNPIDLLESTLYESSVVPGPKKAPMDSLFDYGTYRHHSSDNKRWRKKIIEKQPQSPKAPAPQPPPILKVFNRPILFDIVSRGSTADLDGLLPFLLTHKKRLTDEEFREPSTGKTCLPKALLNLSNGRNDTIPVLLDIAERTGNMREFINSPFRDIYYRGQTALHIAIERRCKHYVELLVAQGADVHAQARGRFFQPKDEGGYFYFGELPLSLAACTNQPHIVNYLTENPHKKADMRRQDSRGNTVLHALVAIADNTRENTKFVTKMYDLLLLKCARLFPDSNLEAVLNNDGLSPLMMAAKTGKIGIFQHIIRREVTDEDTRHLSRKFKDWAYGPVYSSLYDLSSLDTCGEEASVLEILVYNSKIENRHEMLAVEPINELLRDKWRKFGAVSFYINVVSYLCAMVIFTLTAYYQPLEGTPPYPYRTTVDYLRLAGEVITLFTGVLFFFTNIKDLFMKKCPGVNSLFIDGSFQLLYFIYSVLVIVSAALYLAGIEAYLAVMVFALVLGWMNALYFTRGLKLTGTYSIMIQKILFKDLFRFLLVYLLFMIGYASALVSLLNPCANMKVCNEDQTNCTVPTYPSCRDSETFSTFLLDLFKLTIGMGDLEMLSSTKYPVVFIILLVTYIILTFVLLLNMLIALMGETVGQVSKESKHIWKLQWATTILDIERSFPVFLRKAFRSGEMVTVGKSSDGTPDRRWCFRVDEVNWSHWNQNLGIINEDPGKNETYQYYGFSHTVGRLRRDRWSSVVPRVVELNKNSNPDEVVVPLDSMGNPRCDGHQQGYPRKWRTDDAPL
How it was run: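 A tetracycline-inducible CHO line expressing human TRPV4 plus aequorin was induced with 0.5 µg/ml tetracycline 24 h before the assay. Cells were loaded for 2 h in pH 7.2 F12 containing 30 mM HEPES, 1 mM CaCl2, 0.3% BSA and 15 µM coelenterazine. Test compound was added 2.5 min before 1 µM 4α-PDD. Luminescence was read on a CCD-camera luminometer, and IC50 was calculated.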

hTRPV1 = hTRPV1 (Homo sapiens, UniProt Q8NER1); test: TRP channel selectivity, calcium assay; assay type: cell-based
human TRPA1 = human TRPA1 (Homo sapiens, UniProt O75762); test: TRPA1 activation by AITC, antagonist assay; assay type: cell-based; details: read-out: human TRPA1 activation by AITC IC90
human TRPA1, sequence (O75762 whole entry): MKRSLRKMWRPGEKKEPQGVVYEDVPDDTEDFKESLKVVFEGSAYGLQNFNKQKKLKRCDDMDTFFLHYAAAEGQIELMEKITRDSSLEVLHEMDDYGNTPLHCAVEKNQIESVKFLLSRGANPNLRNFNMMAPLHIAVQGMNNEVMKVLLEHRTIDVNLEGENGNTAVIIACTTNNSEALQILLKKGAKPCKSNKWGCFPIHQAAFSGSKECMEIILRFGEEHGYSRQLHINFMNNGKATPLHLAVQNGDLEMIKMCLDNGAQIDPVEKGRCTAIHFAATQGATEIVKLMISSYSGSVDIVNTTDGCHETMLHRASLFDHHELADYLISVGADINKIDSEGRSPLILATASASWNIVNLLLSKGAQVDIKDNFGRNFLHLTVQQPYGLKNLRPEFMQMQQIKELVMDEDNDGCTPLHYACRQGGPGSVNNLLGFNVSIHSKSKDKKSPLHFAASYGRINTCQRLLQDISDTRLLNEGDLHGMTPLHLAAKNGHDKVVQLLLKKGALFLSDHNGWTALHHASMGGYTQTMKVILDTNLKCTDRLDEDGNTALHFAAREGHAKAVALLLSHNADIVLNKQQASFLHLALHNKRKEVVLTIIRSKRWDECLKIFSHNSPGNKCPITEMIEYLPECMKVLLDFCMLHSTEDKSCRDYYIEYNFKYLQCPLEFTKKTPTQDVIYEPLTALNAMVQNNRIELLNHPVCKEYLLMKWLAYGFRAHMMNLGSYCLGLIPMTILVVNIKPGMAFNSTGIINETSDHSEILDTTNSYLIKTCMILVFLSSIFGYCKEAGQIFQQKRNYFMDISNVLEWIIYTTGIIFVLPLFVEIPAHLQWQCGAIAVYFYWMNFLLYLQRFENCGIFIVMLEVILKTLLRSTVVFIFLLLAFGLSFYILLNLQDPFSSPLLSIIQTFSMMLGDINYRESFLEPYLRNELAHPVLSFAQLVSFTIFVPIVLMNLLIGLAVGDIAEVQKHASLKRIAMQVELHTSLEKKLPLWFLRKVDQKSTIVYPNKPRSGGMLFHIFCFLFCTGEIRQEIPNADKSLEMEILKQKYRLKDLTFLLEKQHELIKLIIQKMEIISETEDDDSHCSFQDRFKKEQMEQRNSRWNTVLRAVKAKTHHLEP

rTRPA1 = rTRPA1 (Rattus norvegicus, UniProt Q6RI86); test: rTRPA1 agonism assay; assay type: cell-based
mouse TRPA1 = mouse TRPA1 (Mus musculus, UniProt Q8BLA8); test: TRPA1 activation by AITC, antagonist assay; assay type: cell-based
mouse TRPA1, sequence (Q8BLA8 whole entry): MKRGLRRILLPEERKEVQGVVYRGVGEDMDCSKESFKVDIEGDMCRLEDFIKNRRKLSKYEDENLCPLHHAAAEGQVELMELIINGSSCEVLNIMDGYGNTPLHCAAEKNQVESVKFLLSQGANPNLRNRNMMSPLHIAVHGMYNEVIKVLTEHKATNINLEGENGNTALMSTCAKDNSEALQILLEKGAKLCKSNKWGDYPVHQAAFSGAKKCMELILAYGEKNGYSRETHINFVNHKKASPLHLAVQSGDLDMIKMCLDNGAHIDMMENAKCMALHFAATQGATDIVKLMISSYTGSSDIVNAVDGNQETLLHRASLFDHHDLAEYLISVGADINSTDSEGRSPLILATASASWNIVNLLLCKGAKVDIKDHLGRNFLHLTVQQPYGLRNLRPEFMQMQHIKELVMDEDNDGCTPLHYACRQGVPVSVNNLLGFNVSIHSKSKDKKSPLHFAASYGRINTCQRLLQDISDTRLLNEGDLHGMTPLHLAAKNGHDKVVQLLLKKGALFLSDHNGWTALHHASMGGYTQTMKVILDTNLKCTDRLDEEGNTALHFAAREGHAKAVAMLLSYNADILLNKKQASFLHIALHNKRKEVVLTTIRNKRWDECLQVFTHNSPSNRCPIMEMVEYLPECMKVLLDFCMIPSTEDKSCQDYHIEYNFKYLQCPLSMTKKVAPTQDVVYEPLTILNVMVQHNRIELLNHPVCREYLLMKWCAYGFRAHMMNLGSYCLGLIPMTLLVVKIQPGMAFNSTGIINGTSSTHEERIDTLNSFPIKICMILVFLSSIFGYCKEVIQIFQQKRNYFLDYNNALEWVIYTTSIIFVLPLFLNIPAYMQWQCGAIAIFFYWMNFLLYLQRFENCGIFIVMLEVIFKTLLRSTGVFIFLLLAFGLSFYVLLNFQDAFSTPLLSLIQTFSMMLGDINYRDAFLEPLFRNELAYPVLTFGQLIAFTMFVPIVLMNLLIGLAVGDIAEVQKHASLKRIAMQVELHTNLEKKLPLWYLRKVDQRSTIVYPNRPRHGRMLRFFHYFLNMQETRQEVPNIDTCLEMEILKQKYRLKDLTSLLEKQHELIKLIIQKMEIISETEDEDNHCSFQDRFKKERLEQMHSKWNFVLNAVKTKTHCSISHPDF

[9] = test system: SNL-induced tactile allodynia; test: SNL-induced tactile allodynia; assay type: in vivo; details: rat; 1 h and 2 h
How it was run: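 Two weeks after spinal nerve ligation, rats on a metal mesh floor were tested with nine von Frey filaments at near-equal log intervals. Filaments were applied to the mid-plantar glabrous area of the injured paw, and the 50% withdrawal threshold was found by the up-down method. After a baseline reading, rats received oral vehicle, test compound (100 or 300 mg/kg) or gabapentin 200 mg/kg and were retested at 1 and 2 h. Thresholds were log-transformed before statistics.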

[10] = test system: open field activity in rats; test: Open field activity; assay type: in vivo; details: rat open field, 60 min; for effect on total distance traveled vs vehicle: AMG0902 30-300 mg/kg, gabapentin 200 mg/kg p.o.
How it was run: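 Male Sprague-Dawley rats (220–300 g) were kept on a reversed light cycle for ≥1 week and acclimated 1 h. Test compound (30, 100 or 300 mg/kg), vehicle or gabapentin 200 mg/kg p.o. (same vehicle) was given 1 h before the rat was placed in a 41×41×38 cm box with 32 photocells. Beam breaks, distance, time and stereotypic movements were logged per minute over 60 min.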

C-fibers = details: cited from earlier work

In the case of `CCC(=N\O)/C(C)=C/c1ccc(F)cc1` [A-967079], the “effect on AITC-induced licking/biting in vivo” value [1] is given as “efficiently blocks”, the Efficacy (CCI, SNL, CFA; CCI, SNL, CFA, MH, 62 mg/kg, p.o., ref Chen et al.[42]) is given as “ineffective” and the “effect on von Frey-evoked tactile allodynia” value (CCI, SNL, CFA; CFA or SNL models) is given as “no effect”.
In the case of `Cn1cnc2ncn(Cc3nc(CCc4ccc(Cl)cc4)no3)c(=O)c21` [AMG0902, 1-((3-(4-Chlorophenethyl)-1,2,4-oxadiazol-5-yl)methyl)-7-methyl-1H-purin-6(7H)-one], the IC50 (rTRPM8) is reported as greater than 10000 nM, the “inhibition of specific ligand binding to each target” value ([2]; 40 targets profiled at CEREP) is reported as less than 33% and the IC50 ([2]; read-out: in vitro potency at 40 targets profiled at CEREP) is reported as greater than 10000 nM. For the same compound, the “effect on AITC-induced licking/flinching” value (TRPA1 [3]) was “dose-dependent prevention”, the IC90 (rat TRPA1; CHO, read-out: IC90 against rat TRPA1) was 300 nM and the IC50 (rat TRPA1; rTRPA1 (4-ONE) IC50, 35 µM 4-ONE) was 585 ± 110 nM. For the same compound, the IC50 (rat TRPA1; rTRPA1 (AITC) IC50, 80 µM AITC) was 68 ± 38 nM, the IC50 (rat TRPA1; rTRPA1 (Methylglyoxal) IC50, 2.74 mM methylglyoxal) was 151 ± 5 nM and the IC50 (rat TRPA1; rTRPA1 (Osmol) IC50, 100 mOsmol hypo-osmolarity) was 9.7 ± 2 nM. The “mean unbound plasma concentration” value ([4]; CFA Randall Selitto model, 300 mg/kg p.o.) was 35 ± 11 µM, the “mean unbound plasma concentration” value ([4]; CFA rearing model, 100 mg/kg p.o.) was 6.1 ± 2.4 µM and the “mean unbound plasma concentration” value ([4]; SNL model, 300 mg/kg p.o.) was 8.4 µM. The “mean Cu concentration (unbound plasma)” value ([4]; open field assay, 300 mg/kg p.o.) was 12.6 ± 5.4 µM, the IC90 (TRPA1 [5]) was 1700 nM and the Kp ([6]; brain) was 0.2. It also gave a clearance ([6]; male, plasma, iv, 2 mg/kg) of 41.7 mL/min/kg, an IC50 (rat TRPV1) greater than 10000 nM and a fraction unbound at 15 min, 5 µg/mL [7] of 0.29. The IC50 (rTRPV3) was greater than 10000 nM, the rearing time ([8]; AMG0902 100 mg/kg p.o.) was 264 ± 52 s and the “effect on CFA-induced reduction in rearing” value [8] was “no significant reduction”. The IC50 (hTRPV4) was greater than 10000 nM, the IC50 (hTRPV1) was greater than 10000 nM and the IC90 (human TRPA1) was 186 ± 18 nM. For the same compound, the IC50 (rTRPA1) was greater than 25000 nM, the IC50 (mouse TRPA1) was 113 ± 77 nM and the “effect on SNL-induced mechanical allodynia” value [9] was “no significant effect”. The rearing time ([10]; 300 mg/kg p.o., 1 h before) was 308 ± 67 s, the total distance traveled ([10]; 300 mg/kg p.o., 1 h before) was 7437 ± 900 cm and the “effect on total distance traveled vs vehicle” value [10] was “no significant effect”.
In the case of `CC(C)c1ccc(NC(=O)Cn2cnc3c2c(=O)n(C)c(=O)n3C)cc1` [HC-030031], the “effect on mechanically evoked action potential firing in C-fibers” value (C-fibers) is listed as “reduced mechanically evoked action potential firing”.
With `NCC1(CC(=O)O)CCCCC1` [gabapentin, reference compound] the “effect on SNL-induced mechanical allodynia” value [9] was “significantly reversed” and the “effect on total distance traveled vs vehicle” value [10] was “not significantly reduced”.
For `COc1ccc2cc([C@H](C)C(=O)O)ccc2c1` [naproxen, reference compound], the rearing time ([8]; naproxen 3 mg/kg p.o.) was 418 ± 49 cm and the “effect on CFA-induced reduction in rearing” value [8] was “significant inhibition”.
